{"data": "Assay results of several laboratories", "cell line": "A549", "read-out": "cell growth or viability"}
{"Compound": "O=C(O)c1ccc(NCc2cccc([N+](=O)[O-])c2)cc1", "method": "resazurin", "time": "72 h", "IC50": "> 100 µM"}
{"Compound": "O=C(Nc1ccc(Br)cc1)Nc1nc2cc(-c3ccc4ncn(Cc5ccccc5)c(=O)c4c3)ccc2s1", "method": "MTT", "time": "72 h", "IC50": "> 20 µM"}
{"Compound": "COc1cc(C=NNC(=O)c2cc(-c3ccccc3)n(-c3ccc(S(N)(=O)=O)cc3)n2)cc(OC)c1OC", "method": "fluorescence", "time": "48 h", "IC50": "18.8 µM"}
{"Compound": "O=C(C=Cc1cccs1)c1ccc(OCCCOc2ccc(C(=O)C=Cc3cccs3)cc2)cc1", "method": "MTT", "time": "48 h", "IC50": "115 µM"}
{"Compound": "O=C(Nc1nc2cc(-c3ccc4ncn(Cc5ccccc5)c(=O)c4c3)ccc2s1)NC1CCCCC1", "method": "MTT", "time": "72 h", "IC50": "12.2 µM"}
{"Compound": "CCCCn1cnc2ccc(-c3ccc(NC(=O)Nc4ccc(CC)cc4)nc3)cc2c1=O", "method": "CCK-8", "time": "72 h", "IC50": "> 10 µM"}
{"Compound": "COc1cc(CNc2ccc(C(=O)O)cc2)ccc1O", "method": "resazurin", "time": "72 h", "IC50": "> 100 µM"}
{"Compound": "O=[N+]([O-])c1ccc(NC(=S)N/N=C/c2cccc3cc4ccccc4nc23)cc1", "method": "MTT", "time": "48 h", "IC50": "> 50 µM"}
{"Compound": "COc1cccc(CNc2ccc(C(=O)O)cc2)c1O", "method": "resazurin", "time": "72 h", "IC50": "> 100 µM"}
{"Compound": "Cc1cc(NS(=O)(=O)c2ccc(NC(=O)/C(C#N)=C/c3ccc(N4CCOCC4)cc3)cc2)no1", "method": "MTT", "time": "48 h", "IC50": "109 µM"}
{"Compound": "CC1=CC(=O)C(C(C)C)=CC1=O", "method": "SRB", "time": "48 h", "IC50": "11.1 µM"}
{"Compound": "CC(C)[C@@H]1NC(=O)[C@@H](Cc2c[nH]cn2)NC(=O)[C@H]([C@@H](C)O)NC(=O)[C@@H](CCCN)NC(=O)[C@H](Cc2ccccc2)NC(=O)[C@@H](Cc2ccccc2)NC1=O", "method": "ATP luminescence", "IC50": "55.8 µM"}
{"Compound": "COc1ccc(CNc2ccc(C(=O)O)cc2)cc1", "method": "resazurin", "time": "72 h", "IC50": "> 100 µM"}
{"Compound": "CCCCC(=O)Nc1cc(C)c(-c2ccc3ncn(CCC)c(=O)c3c2)cn1", "method": "CCK-8", "time": "72 h", "IC50": "> 10 µM"}
{"Compound": "COc1ccc(C=NNC(=O)c2cc(-c3ccccc3)n(-c3ccc(S(N)(=O)=O)cc3)n2)cc1OC", "method": "fluorescence", "time": "48 h", "IC50": "15.5 µM"}
{"Compound": "O=C(Nc1ccc(-c2ccc3ncn(Cc4ccccc4)c(=O)c3c2)cn1)c1ccco1", "method": "CCK-8", "time": "72 h", "IC50": "> 10 µM"}
{"Compound": "COc1cc([C@@H]2c3cc4c(cc3[C@@H](O[C@@H]3O[C@@H]5CO[C@@H](C)O[C@H]5[C@H](O)[C@H]3O)[C@H]3COC(=O)[C@H]23)OCO4)cc(OC)c1O", "method": "SRB", "time": "72 h", "IC50": "0.3 µM"}
{"Compound": "COc1ccc(NC(=S)N/N=C/c2ccc(N3CCC(O)CC3)cc2)cc1", "method": "MTT", "time": "24 h", "IC50": "5.2 µM"}
{"Compound": "CCCCn1cnc2ccc(-c3ccc4sc(NC(=O)Nc5ccc(F)cc5)nc4c3)cc2c1=O", "method": "MTT", "time": "72 h", "IC50": "1.27 µM"}
{"Compound": "NNc1nc2ccc(Br)cc2c(=O)n1-c1ccc(Cl)cc1", "method": "MTT", "time": "48 h", "IC50": "79.2 µM"}
{"Compound": "CC#CCn1cnc2ccc(-c3ccc(NC(=O)CCCC)nc3)cc2c1=O", "method": "CCK-8", "time": "72 h", "IC50": "> 10 µM"}
{"Compound": "O=C(Cn1cc(COc2ncnc3[nH]cnc23)nn1)NCc1ccc(Cl)cc1", "method": "MTT", "IC50": "15.3 µM"}
{"Compound": "CN(C)C(=O)Nc1nc2c(Cl)cc(Cl)cc2c(=O)n1-c1ccccc1", "method": "MTT", "time": "48 h", "IC50": "> 200 µM"}
{"Compound": "CN(C)c1ccc(CNc2ccc(C(=O)O)cc2)cc1", "method": "resazurin", "time": "72 h", "IC50": "> 100 µM"}
{"Compound": "COc1cccc(NC(=S)N/N=C/c2cccc3cc4ccccc4nc23)c1", "method": "MTT", "time": "48 h", "IC50": "> 50 µM"}
{"Compound": "CC(C)[C@@H]1NC(=O)[C@@H](CCCCN)NC(=O)[C@H]([C@@H](C)O)NC(=O)[C@@H](CCCN)NC(=O)[C@H](Cc2ccccc2)NC(=O)[C@@H](Cc2ccccc2)NC1=O", "method": "ATP luminescence", "time": "72 h", "IC50": "> 100 µM"}
{"Compound": "CC(C)Cc1ccc([C@H](C)C(=O)O)cc1", "method": "SRB", "time": "72 h", "IC50": "349 µM"}
{"Compound": "OC1CCN(c2ccc(/C=N/NC(=S)Nc3ccc(Cl)cc3)cc2)CC1", "method": "MTT", "time": "24 h", "IC50": "2.92 µM"}
{"Compound": "CCCn1cnc2ccc(-c3ccc(NC(=O)CC)nc3)cc2c1=O", "method": "CCK-8", "time": "72 h", "IC50": "2.35 µM"}
{"Compound": "CC(=O)O[C@H]1C(=O)[C@@]2(C)[C@H]([C@H](OC(=O)c3ccccc3)[C@]3(O)C[C@H](OC(=O)[C@H](O)[C@@H](NC(=O)c4ccccc4)c4ccccc4)C(C)=C1C3(C)C)[C@]1(OC(C)=O)CO[C@@H]1C[C@@H]2O", "method": "MTT", "time": "72 h", "IC50": "0.64 µM"}
{"Compound": "C/C(=N\\CCNCC/N=C(\\C)c1c(O)c2ccccc2oc1=O)c1c(O)c2ccccc2oc1=O", "method": "MTT", "time": "48 h", "IC50": "8.75 µM"}
{"Compound": "Cc1ccc(C(C)C)c(OC2=C(Cl)C(=O)c3ccccc3C2=O)c1", "method": "MTT", "time": "24 h", "IC50": "40 µg/mL"}
{"Compound": "O=C(N[C@@H](CSCc1nc2cc([N+](=O)[O-])ccc2[nH]1)C(=O)NO)c1ccccc1", "method": "MTT", "time": "48 h", "IC50": "< 500 µM"}
{"Compound": "Cc1ccc(NNc2nc3c(Cl)cc(Cl)cc3c(=O)n2-c2ccccc2)cc1", "method": "MTT", "time": "48 h", "IC50": "> 200 µM"}
{"Compound": "COC(=O)c1cc(C(C)=NNc2nc(-c3ccc4c(c3)OCCCO4)cs2)ccc1O", "method": "MTT", "time": "96 h", "IC50": "180 µM"}
{"Compound": "C#Cc1cccc(Nc2ncnc3cc(OCCOC)c(OCCOC)cc23)c1", "method": "MTT", "time": "48 h", "IC50": "17.3 µM"}
{"Compound": "CCC(=O)Nc1nc2cc(-c3ccc4ncn(Cc5ccccc5)c(=O)c4c3)ccc2s1", "method": "MTT", "time": "72 h", "IC50": "> 20 µM"}
{"Compound": "CCCc1cc2cc(-n3nc(C)c4c3CC(C)(C)CC4=O)cc(N3CCC(O)CC3)c2c(=O)[nH]1", "method": "MTS", "IC50": "7.38 µM"}
{"Compound": "O=C(Nc1ccc(-c2ccc3ncn(Cc4ccccc4)c(=O)c3c2)cn1)C1CCC1", "method": "CCK-8", "time": "72 h", "IC50": "> 10 µM"}
{"Compound": "OC1CCN(c2ccc(/C=N/NC(=S)Nc3ccc(F)cc3)cc2)CC1", "method": "MTT", "time": "24 h", "IC50": "2.81 µM"}
{"Compound": "Cc1c2c(nn1C)CSCc1cc(n(C)n1)CSc1cc(c3ccccc3c1)OCCCc1c(C(=O)O)n(C)c3c-2c(Cl)ccc13", "method": "CCK-8", "IC50": "50 µM"}
{"Compound": "CCCCCC(=O)Nc1ccc(-c2ccc3ncn(Cc4ccccc4)c(=O)c3c2)cn1", "method": "CCK-8", "time": "72 h", "IC50": "> 10 µM"}
{"Compound": "Cc1cc(C)cc(NC(=O)Nc2nc3cc(-c4ccc5ncn(Cc6ccccc6)c(=O)c5c4)ccc3s2)c1", "method": "MTT", "time": "72 h", "IC50": "> 20 µM"}
{"Compound": "OC1CCN(c2ccc(/C=N/NC(=S)NCc3ccc(Cl)cc3)cc2)CC1", "method": "MTT", "time": "24 h", "IC50": "1.46 µM"}
{"Compound": "O=C(C=Cc1cccs1)c1ccc(OCCOc2ccc(C(=O)C=Cc3cccs3)cc2)cc1", "method": "MTT", "time": "48 h", "IC50": "42 µM"}
{"Compound": "COc1cccc2c1C(=O)c1c(O)c3c(c(O)c1C2=O)C[C@@](O)(C(=O)CO)C[C@@H]3O[C@H]1C[C@H](N)[C@H](O)[C@H](C)O1", "method": "MTT", "time": "48 h", "IC50": "5.95 µM"}
{"Compound": "O=c1c2cc(Cl)cc(Cl)c2nc(NNc2cccc(Cl)c2)n1-c1ccccc1", "method": "MTT", "time": "48 h", "IC50": "> 200 µM"}
{"Compound": "CCCn1cnc2ccc(-c3ccc(NC(=O)CC(C)CC)nc3)cc2c1=O (stereo not shown)", "method": "CCK-8", "time": "72 h", "IC50": "1.49 µM"}
{"Compound": "CCCn1cnc2ccc(-c3ccc4sc(NC(=O)Nc5ccc(F)cc5)nc4c3)cc2c1=O", "method": "MTT", "time": "72 h", "IC50": "0.44 µM"}
{"Compound": "C/C(=N\\N=C(/C)c1c(O)c2ccccc2oc1=O)c1c(O)c2ccccc2oc1=O", "method": "MTT", "time": "48 h", "IC50": "39.5 µM"}
{"Compound": "O=C(Nc1ccc(Cl)cc1)Nc1nc2cc(-c3ccc4ncn(CCN5CCOCC5)c(=O)c4c3)ccc2s1", "method": "MTT", "time": "72 h", "IC50": "> 20 µM"}
{"Compound": "C(=N\\Nc1cc(N/N=C/c2cccc3cccnc23)ncn1)/c1cccc2cccnc12", "method": "MTT", "time": "48 h", "IC50": "14.8 µM"}
